Source: article PMC10839685 (iScience, 2024)
Where “and” joins values, the source holds several entries; their conditions need not be identical. Equal entries are not always repeated. Entries after “also recorded” stand apart in the source; their conditions may differ.

Columns and labels:
AgDI from E. faecalis = conditions: substrate, cited from earlier work
[1] = system: human imidazoline receptors (I1, I2); conditions: cited from earlier work
[2] = target: T1, E. coli agmatinase (EcAGM) (Escherichia coli, UniProt P60651); test: E. coli agmatinase; format: biochemical; conditions: for Ki: EcAGM, competitive inhibition, pH 7.5, 100 mM HEPES, 2 mM MnCl2, substrate agmatine
T1 sequence (P60651 1-306): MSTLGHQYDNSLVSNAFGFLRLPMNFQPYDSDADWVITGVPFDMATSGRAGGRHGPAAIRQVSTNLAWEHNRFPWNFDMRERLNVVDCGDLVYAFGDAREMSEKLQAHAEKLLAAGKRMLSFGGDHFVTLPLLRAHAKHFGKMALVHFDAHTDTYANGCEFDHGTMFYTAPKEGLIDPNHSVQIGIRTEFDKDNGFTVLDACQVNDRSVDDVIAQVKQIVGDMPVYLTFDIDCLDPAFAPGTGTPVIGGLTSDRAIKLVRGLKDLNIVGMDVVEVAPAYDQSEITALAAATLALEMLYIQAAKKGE

[3] = system: E. faecalis agmatine deiminase (AgDI); test: Agmatine deiminase activity, GDH coupled enzyme assay; format: biochemical, Enterococcus faecalis; conditions: pH 7.5
Method in brief: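 His-tagged, codon-optimized E. faecalis AgDI was expressed in E. coli (LB without added metal, 1 mM IPTG, 16°C, 20 h) and purified by Ni-affinity chromatography. Agmatine-initiated ammonia release was coupled to GDH (2.5 U/mL) with 5 mM 2-oxoglutarate, 0.3 mM NADH and 0.8 mM ADP in HEPES-NaOH pH 7.5. Initial rates came from continuous A340 (ε 6220 M⁻¹cm⁻¹, 0.56 cm path).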

[4] = 1000–2000 mg daily; cited from earlier work
[5] = target: serine hydroxymethyltransferase 2; conditions: read-out: Ki, serine hydroxymethyltransferase 2; mixed inhibition; cited from earlier work
[6] = cited from earlier work
[7] = system: EcAGM, CbAGM, GpuA, AGMAT, ARG1 and ARG2; test: HPLC analysis for metformin transformation by purified enzymes; format: in vitro ADME; conditions: 1 mM metformin, 10 μg purified enzyme, 20 mM CHES pH 9, overnight
Method in brief: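 His-tagged enzymes were expressed in E. coli BL21(DE3) and purified by Ni-affinity IMAC. ARG2 and AGMAT were mitochondrial-signal truncations (ARG2 Δ1-24/Δ331-354, AGMAT Δ1-35). Metformin was incubated with each enzyme, then analysed by reversed-phase C18 HPLC with an isocratic mobile phase of 75:25 (v/v) acetonitrile:10 mM potassium phosphate pH 6.6, which separates guanylurea from metformin.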

complex IV = conditions: cited from earlier work
[8] = target: C. butyricum agmatinase (CbAGM) (Clostridium butyricum, UniProt C4IHF6); format: biochemical; conditions: 5000 µM
Chain of C. butyricum agmatinase (CbAGM) (C4IHF6 1-283): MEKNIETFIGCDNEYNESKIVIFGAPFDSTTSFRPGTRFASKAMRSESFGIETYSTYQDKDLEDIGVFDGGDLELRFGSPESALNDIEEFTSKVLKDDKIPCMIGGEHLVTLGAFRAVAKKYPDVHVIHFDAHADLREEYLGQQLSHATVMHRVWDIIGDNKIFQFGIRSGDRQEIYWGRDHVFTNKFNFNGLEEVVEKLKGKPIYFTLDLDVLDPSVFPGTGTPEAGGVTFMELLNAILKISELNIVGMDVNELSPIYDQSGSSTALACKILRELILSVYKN

human PEN2 protein = conditions: cited from earlier work
type 2 diabetes patients = conditions: cited from earlier work

## NCCCCN=C(N)N [agmatine]
AgDI from E. faecalis; read-out: KM, AgDI from E. faecalis
  Km: 35 µM
AgDI from E. faecalis
  kcat, AgDI from E. faecalis: 840 s⁻¹
[1]
  binding and agonism at human imidazoline receptors (I1, I2): micromolar range

## CCCCNC(=N)NC(=N)N [buformin]
[2]
  Ki: 100 µM

## CC(C)=CCN=C(N)N [galegine]
[3]; 5 mM galegine
  inhibition of agmatine deiminase (AgDI): not inhibited
[2]
  Ki: 7 µM

## CN(C)C(=N)N=C(N)N [metformin]
[4]
  fraction excreted into wastewater: > 80%
[3]; 50 mM metformin
  inhibition of agmatine deiminase (AgDI): not inhibited
[3]; 50 mM metformin, listed as Metformin
  inhibition of agmatine deiminase (AgDI): does not inhibit
[5]
  Ki: 13 mM
[6]
  concentration of metformin in the human gut: 1 to 10 mM
[7]
  transformation of metformin by ureohydrolase homologs: No metabolism; also recorded: No transformation
Complex IV
  inhibitory concentration, mitochondrial respiration proteins like complex IV: hundreds of micromolar
[8]
  predicted reduction in the maximum velocity of CbAGM-like enzymes: 27%
[2]; 5 mM metformin, 20 μM agmatine, steady state Michaelis-Menten model
  predicted reduction in the maximum velocity of EcAGM-like enzymes: 83%
[2]
  Ki: 1100 µM and 1000 µM and ~1000 µM
Human PEN2 protein
  binding constant, human PEN2 protein: micromolar range
Type 2 diabetes patients
  effectiveness of intravenous administration in type 2 diabetes patients: little or no effectiveness

## [H]/N=C(/N)N/C(=N/[H])NCCc1ccccc1 [phenformin]
[2]
  Ki: 600 µM
